ChEMBL document CHEMBL1124510, “(+/-)-7-chloro-8-hydroxy-1-(4'-[125I]iodophenyl)-3-methyl-2,3,4,5- tetrahydro-1H-3-benzazepine: a potential CNS D-1 dopamine receptor imaging agent” (J Med Chem, 1989)
Values belong to the compound of their own block, whether it stands above or below them.

Tests used:
[1] = tested on: Rattus norvegicus; assay: In vivo biodistribution in rats after an intravenous injection at 60 min was determined in skin; Expressed as percent dose/organ; assay type: ADME, organism-based; conditions: 1 h
How it was run: (§1)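 [125I]FISCH in 0.2 mL saline was injected into the femoral vein of male Sprague-Dawley rats (225-300 g) under halothane. Rats were killed by cardiac excision at set times. Organs were weighed and gamma-counted against diluted aliquots of the dose. Blood and muscle totals assume 7% and 40% of body weight. Results are averages of six rats ± SD.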

[2] = species: Rattus norvegicus; assay: Selectivity ratio for biodistribution in brain and blood of rats after 15 minutes; Expressed as percent dose/gram ratio; assay type: ADME, organism-based; conditions: 0.25 h
How it was run: (§2)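 After femoral iv injection of [125I]FISCH in saline into halothane-anesthetized male Sprague-Dawley rats, tissues were weighed and gamma-counted. Percent dose/gram was calculated against the diluted injected dose, and the ratio was taken from the percent dose/gram values.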

[3] = tested on: Rattus norvegicus; assay: In vivo biodistribution in rats after an intravenous injection at 2 min was determined in spleen; Expressed as percent dose/organ; assay type: ADME, organism-based; how it was run: as §1
[4] = tested on: Rattus norvegicus; assay: In vivo biodistribution in rats after an intravenous injection at 60 min was determined in blood; Expressed as percent dose/organ; assay type: ADME, organism-based; conditions: 1 h; how it was run: as §1
[5] = tested on: Rattus norvegicus; assay: In vivo biodistribution in rats after an intravenous injection at 60 min was determined in lung; Expressed as percent dose/organ; assay type: ADME, organism-based; conditions: 1 h; how it was run: as §1
[6] = tested on: Rattus norvegicus; assay: In vivo biodistribution in rats after an intravenous injection at 60 min was determined in muscle; Expressed as percent dose/organ; assay type: ADME, organism-based, Muscle tissue; conditions: 1 h; how it was run: as §1
[7] = tested on: Rattus norvegicus; assay: In vivo biodistribution in rats after an intravenous injection at 15 min was determined in skin; Expressed as percent dose/organ; assay type: ADME, organism-based; conditions: 0.25 h; how it was run: as §1
[8] = species: Rattus norvegicus; assay: Selectivity ratio for biodistribution in brain and blood of rats after 2 minutes; Expressed as percent dose/gram ratio; assay type: ADME, organism-based; how it was run: as §2
[9] = tested on: Rattus norvegicus; assay: In vivo biodistribution in rats after an intravenous injection at 2 min was determined in brain; Expressed as percent dose/organ; assay type: ADME, organism-based; how it was run: as §1
[10] = tested on: Rattus norvegicus; assay: In vivo biodistribution in rats after an intravenous injection at 60 min was determined in liver; Expressed as percent dose/organ; assay type: ADME, organism-based; conditions: 1 h; how it was run: as §1
[11] = tested on: Rattus norvegicus; assay: In vivo biodistribution in rats after an intravenous injection at 15 min was determined in brain; Expressed as percent dose/organ; assay type: ADME, organism-based; conditions: 0.25 h; how it was run: as §1
[12] = species: Rattus norvegicus; assay: Selectivity ratio for biodistribution in brain and blood of rats after 60 minutes; Expressed as percent dose/gram ratio; assay type: ADME, organism-based; conditions: 1 h; how it was run: as §2
[13] = tested on: Rattus norvegicus; assay: In vivo biodistribution in rats after an intravenous injection at 15 min was determined in heart; Expressed as percent dose/organ; assay type: ADME, organism-based; conditions: 0.25 h; how it was run: as §1
[14] = tested on: Rattus norvegicus; assay: In vivo biodistribution in rats after an intravenous injection at 2 min was determined in muscle; Expressed as percent dose/organ; assay type: ADME, organism-based, Muscle tissue; how it was run: as §1
[15] = tested on: Rattus norvegicus; assay: In vivo biodistribution in rats after an intravenous injection at 60 min was determined in kidney; Expressed as percent dose/organ; assay type: ADME, organism-based; conditions: 1 h; how it was run: as §1
[16] = tested on: Rattus norvegicus; assay: In vivo biodistribution in rats after an intravenous injection at 15 min was determined in spleen; Expressed as percent dose/organ; assay type: ADME, organism-based; conditions: 0.25 h; how it was run: as §1
[17] = tested on: Rattus norvegicus; assay: In vivo biodistribution in rats after an intravenous injection at 2 min was determined in kidney; Expressed as percent dose/organ; assay type: ADME, organism-based; how it was run: as §1
[18] = tested on: Rattus norvegicus; assay: In vivo biodistribution in rats after an intravenous injection at 2 min was determined in thyroid; Expressed as percent dose/organ; assay type: ADME, organism-based, Thyroid gland; how it was run: as §1
[19] = tested on: Rattus norvegicus; assay: In vivo biodistribution in rats after an intravenous injection at 60 min was determined in brain; Expressed as percent dose/organ; assay type: ADME, organism-based; conditions: 1 h; how it was run: as §1
[20] = tested on: Rattus norvegicus; assay: In vivo biodistribution in rats after an intravenous injection at 2 min was determined in skin; Expressed as percent dose/organ; assay type: ADME, organism-based; how it was run: as §1
[21] = tested on: Rattus norvegicus; assay: In vivo biodistribution in rats after an intravenous injection at 2 min was determined in blood; Expressed as percent dose/organ; assay type: ADME, organism-based; how it was run: as §1
[22] = tested on: Rattus norvegicus; assay: In vivo biodistribution in rats after an intravenous injection at 60 min was determined in heart; Expressed as percent dose/organ; assay type: ADME, organism-based; conditions: 1 h; how it was run: as §1
[23] = molecular target: T1, D(1A) dopamine receptor (Rattus norvegicus, UniProt P18901); assay: In vitro binding affinity to the rat striatal homogenate
How it was run: (§3)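 Saturation binding of [125I]FISCH to male Sprague-Dawley rat (200-250 g) striatal membranes. Tissue homogenized in ice-cold 50 mM Tris-HCl pH 7.4, pelleted twice at 20000g. Assay buffer 50 mM Tris pH 7.4, 120 mM NaCl, 5 mM KCl, 2 mM CaCl2, 1 mM MgCl2, with 40-60 μg protein. Incubated 20 min at 37 °C with stirring, then filtered through protamine-treated GF/B filters. Specific binding gives […].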

[24] = tested on: Rattus norvegicus; assay: In vivo biodistribution in rats after an intravenous injection at 2 min was determined in lung; Expressed as percent dose/organ; assay type: ADME, organism-based; how it was run: as §1
[25] = tested on: Rattus norvegicus; assay: In vivo biodistribution in rats after an intravenous injection at 2 min was determined in liver; Expressed as percent dose/organ; assay type: ADME, organism-based; how it was run: as §1
[26] = tested on: Rattus norvegicus; assay: In vivo biodistribution in rats after an intravenous injection at 60 min was determined in spleen; Expressed as percent dose/organ; assay type: ADME, organism-based; conditions: 1 h; how it was run: as §1
[27] = tested on: Rattus norvegicus; assay: In vivo biodistribution in rats after an intravenous injection at 15 min was determined in lung; Expressed as percent dose/organ; assay type: ADME, organism-based; conditions: 0.25 h; how it was run: as §1
[28] = tested on: Rattus norvegicus; assay: In vivo biodistribution in rats after an intravenous injection at 15 min was determined in blood; Expressed as percent dose/organ; assay type: ADME, organism-based; conditions: 0.25 h; how it was run: as §1
[29] = tested on: Rattus norvegicus; assay: In vivo biodistribution in rats after an intravenous injection at 15 min was determined in liver; Expressed as percent dose/organ; assay type: ADME, organism-based; conditions: 0.25 h; how it was run: as §1
[30] = tested on: Rattus norvegicus; assay: In vivo biodistribution in rats after an intravenous injection at 15 min was determined in muscle; Expressed as percent dose/organ; assay type: ADME, organism-based, Muscle tissue; conditions: 0.25 h; how it was run: as §1
[31] = tested on: Rattus norvegicus; assay: In vivo biodistribution in rats after an intravenous injection at 15 min was determined in kidney; Expressed as percent dose/organ; assay type: ADME, organism-based; conditions: 0.25 h; how it was run: as §1
[32] = tested on: Rattus norvegicus; assay: In vivo biodistribution in rats after an intravenous injection at 60 min was determined in thyroid; Expressed as percent dose/organ; assay type: ADME, organism-based, Thyroid gland; conditions: 1 h; how it was run: as §1
[33] = tested on: Rattus norvegicus; assay: In vivo biodistribution in rats after an intravenous injection at 2 min was determined in heart; Expressed as percent dose/organ; assay type: ADME, organism-based; how it was run: as §1
[34] = tested on: Rattus norvegicus; assay: In vivo biodistribution in rats after an intravenous injection at 15 min was determined in thyroid; Expressed as percent dose/organ; assay type: ADME, organism-based, Thyroid gland; conditions: 0.25 h; how it was run: as §1
[35] = molecular target: T1, D(1A) dopamine receptor; assay: (§4) In vitro binding affinity to the rat striatal homogenate.
[36] = species: Rattus norvegicus; assay: as §4; how it was run: as §3
[37] = molecular target: T1, D(1A) dopamine receptor; assay: In vitro binding affinity towards Dopamine receptor D1 by displacing [125I]FISCH radioligand in rat striatal homogenate
How it was run: (§5)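 Assay buffer 50 mM Tris pH 7.4 with NaCl, KCl, CaCl2 and MgCl2, 40-60 μg protein. Incubated 20 min at 37 °C with stirring, then vacuum-filtered on GF/B filters pretreated with 0.2% protamine sulfate and washed with cold Tris.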

[38] = molecular target: T1, D(1A) dopamine receptor; assay: In vitro binding affinity towards dDopamine receptor D1 by displacing [125I]FISCH radioligand in rat striatal homogenate
How it was run: as §5, with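 “Competition against 0.15-0.30 nM [125I]FISCH on rat striatal membranes, each competitor at 7-11 concentrations. Assay” for “Assay”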

T1 sequence (P18901 whole entry): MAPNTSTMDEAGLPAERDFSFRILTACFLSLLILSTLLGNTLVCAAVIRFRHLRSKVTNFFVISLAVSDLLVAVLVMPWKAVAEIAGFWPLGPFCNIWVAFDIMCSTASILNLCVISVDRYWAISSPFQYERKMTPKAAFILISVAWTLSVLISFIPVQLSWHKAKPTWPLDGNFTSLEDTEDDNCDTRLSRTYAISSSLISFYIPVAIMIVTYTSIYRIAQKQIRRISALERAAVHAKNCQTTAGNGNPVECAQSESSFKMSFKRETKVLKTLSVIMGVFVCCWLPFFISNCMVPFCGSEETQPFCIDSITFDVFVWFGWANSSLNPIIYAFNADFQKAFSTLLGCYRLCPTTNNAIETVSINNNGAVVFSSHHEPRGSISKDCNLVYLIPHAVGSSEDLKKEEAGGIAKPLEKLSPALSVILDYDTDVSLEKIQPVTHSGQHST

Biodistribution [1]: 9.25%
Biodistribution [3]: 2.79%
Biodistribution [4]: 1.83%
Biodistribution [5]: 1.47%
Biodistribution [6]: 19.07%
Biodistribution [7]: 9.62%
Biodistribution [9]: 2.27%
Biodistribution [10]: 12.32%
Biodistribution [11]: 1.4%
Biodistribution [13]: 0.38%
Biodistribution [14]: 35.68%
Biodistribution [15]: 1.31%
Biodistribution [16]: 0.56%
Biodistribution [17]: 5.98%
Biodistribution [18]: 0.11%
Biodistribution [19]: 0.55%
Biodistribution [20]: 7.43%
Biodistribution [21]: 3.46%
Biodistribution [22]: 0.18%
Kd [23]: 1.43 nM
Biodistribution [24]: 8.55%
Biodistribution [25]: 17.1%
Biodistribution [26]: 0.67%
Biodistribution [27]: 2.73%
Biodistribution [28]: 2.28%
Biodistribution [29]: 14.72%
Biodistribution [30]: 34.22%
Biodistribution [31]: 2.09%
Biodistribution [32]: 0.04%
Biodistribution [33]: 1.97%
Biodistribution [34]: 0.06%
SMILES: CN1CCc2cc(Cl)c(O)cc2C(c2ccc([125I])cc2)C1 (stereo not given)
Ratio [2]: 6.19%
Ratio [8]: 7.35%
Ratio [12]: 3.08%

Kd [36]: 0.7 nM
Ki [37]: 13.4 nM
SMILES: CN1CCc2cc(I)c(O)cc2[C@@H](c2ccccc2)C1 (racemic)

Ki [37]: 1.71 nM
SMILES: CN1CCc2cc(Cl)c(O)cc2C(c2ccc(I)cc2)C1 (racemic)

Kd [36]: 0.36 nM
SMILES: CN1CCc2cc(Cl)c(O)cc2[C@@H](c2ccccc2)C1 [SCH-23390]

Second part, the compound before the results:

SMILES: CN1CCc2ccc(O)cc2[C@@H](c2ccccc2)C1
Kd [35]: 197 nM

SMILES: O=C(c1ccc(F)cc1)C1CCN(CCn2c(=O)[nH]c3ccccc3c2=O)CC1 [KETANSERIN]
Ki [38]: > 3000 nM
